Holding throughout (type): functional
For test [1], the system named is Salmonella enterica subsp. enterica serovar Typhi str. CT18. As to the kind of experiment: Antimicrobial activity against Salmonella typhi MTCC 733 after 24 hrs by agar dilution assay. The conditions noted are these: MTCC 733, 24 h.
The test system of test [2] is Pseudomonas aeruginosa. As to the kind of experiment: Antimicrobial activity against Pseudomonas aeruginosa MTCC 3541 after 24 hrs by agar dilution assay. The conditions noted are these: MTCC 3541, 24 h. The essentials: (§1)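 Agar dilution MIC following NCCLS. Cultures streaked on soyabean casein digest agar overnight at 37 °C, suspended to 0.5 McFarland, then diluted 10-fold (1.2 × 10⁷ CFU/ml). DMSO stocks diluted and added to molten Mueller-Hinton agar, final concentrations 64 down to 0.12 by twofold steps. Plates surface-inoculated, incubated 35 °C for 24 h. MIC is lowest concentration with no visible growth.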
(In general: In agar dilution the substance is mixed into plates at graded concentrations.)

In test [3] the test system is Staphylococcus aureus. The test is described as follows: Antimicrobial activity against Staphylococcus aureus MTCC 3160 at 1 mg/ml after 24 hrs by agar diffusion assay. To be noted: MTCC 3160, 24 h, read-out: DIZ. The essentials: (§2)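 Agar well diffusion. 24-h cultures adjusted to 0.5 McFarland (1.5 × 10⁸ CFU/ml), mixed into molten cooled Mueller-Hinton agar (pH 7.4) and poured. 6 mm wells punched, each loaded with 50 µl of 1 mg/ml DMSO solution. DMSO as negative control, antibiotics as positive controls. Plates incubated 35 °C for 24 h. Mean of three replicates.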
On the technique in general: A growth-free zone around the sample is the usual read-out of agar diffusion tests.

The test system of test [4] is Staphylococcus epidermidis. The test is described as follows: Antimicrobial activity against Staphylococcus epidermidis MTCC 2639 at 1 mg/ml after 24 hrs by agar diffusion assay. To be noted: for zone of inhibition at 1000 µg/mL: MTCC 2639, 24 h, read-out: DIZ. In a few lines:
as §2

In test [5] the test system is Bacillus pumilus. As to the kind of experiment: Antimicrobial activity against Bacillus pumilus MTCC 1456 at 1 mg/ml after 24 hrs by agar diffusion assay. The conditions noted are these: for zone of inhibition at 1000 µg/mL: MTCC 1456, 24 h, read-out: DIZ. In a few lines:
as §2

The subject of test [6] is Salmonella enterica subsp. enterica serovar Typhi str. CT18. The test is described as follows: Antimicrobial activity against Salmonella typhi MTCC 733 at 1 mg/ml after 24 hrs by agar diffusion assay. The conditions noted are these: for zone of inhibition at 1000 µg/mL: MTCC 733, 24 h, read-out: DIZ. The essentials: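 Well diffusion in MHA (pH 7.4) seeded with 24-h culture adjusted to 0.5 McFarland (1.5 × 10⁸ CFU/ml). Wells of 6 mm received 50 µl of 1 mg/ml DMSO solution; DMSO served as negative control. Incubated 35 °C, 24 h. Mean of three replicates.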

Test [7] deals with Pseudomonas aeruginosa. As to the kind of experiment: Antimicrobial activity against Pseudomonas aeruginosa MTCC 3541 at 1 mg/ml after 24 hrs by agar diffusion assay. The conditions noted are these: for zone of inhibition at 1000 µg/mL: MTCC 3541, 24 h, read-out: DIZ. The essentials: as §2
Test [8] deals with Staphylococcus aureus. As to the kind of experiment: Antimicrobial activity against Staphylococcus aureus MTCC 3160 after 24 hrs by agar dilution assay. The conditions noted are these: MTCC 3160, 24 h. In a few lines: as §1
Test [9] concerns Staphylococcus epidermidis. The test is described as follows: Antimicrobial activity against Staphylococcus epidermidis MTCC 2639 after 24 hrs by agar dilution assay. To be noted: MTCC 2639, 24 h. The essentials: as §1
Test [10] has as its system Bacillus pumilus. The test is described as follows: Antimicrobial activity against Bacillus pumilus MTCC 1456 after 24 hrs by agar dilution assay. The conditions noted are these: MTCC 1456, 24 h. In a few lines: as §1

≈ marks a conversion by molar mass, not a printed value. Calls of active or inactive are those of the source. No cut-off for these calls is given here. Bounds are passed on as bounds.

As for `COC1(O)C(=O)c2ccccc2OC1(OC)c1cn(-c2ccccc2)nc1-c1ccc([N+](=O)[O-])cc1` (centres undefined), the MIC was 8 µg/mL (≈ 16.4 µM) in test [1]; 16 µg/mL (≈ 32.8 µM) in test [2]; 2 µg/mL (≈ 4.1 µM) in test [8]; 8 µg/mL (≈ 16.4 µM) in test [9]; 32 µg/mL (≈ 65.6 µM) in test [10]. Also, the zone of inhibition at 1000 µg/mL in test [3] was determined as 26 mm; in [4], 18.5 mm; in [5], 15.8 mm; in test [6] it was 20.6 mm; in [7], 16.6 mm.

Turning to `N[C@@H](C(=O)N[C@@H]1C(=O)N2C(C(=O)O)=C(Cl)CS[C@H]12)c1ccccc1` [CEFACLOR ANHYDROUS], the minimum inhibitory concentration (MIC) in test [1] is 8 µg/mL (≈ 21.8 µM); in test [2] it was < 16 µg/mL; in [8] it was 2 µg/mL (≈ 5.44 µM); in test [9], 2 µg/mL (≈ 5.44 µM); in test [10] it was 8 µg/mL (≈ 21.8 µM).

Take `CO/N=C(\C(=O)N[C@@H]1C(=O)N2C(C(=O)OC(C)OC(C)=O)=C(COC(N)=O)CS[C@H]12)c1ccco1` (some centres undefined) [CEFUROXIME AXETIL]: the MIC in [1] was 8 µg/mL (≈ 15.7 µM); in test [2] it was > 16 µg/mL; in test [8], 8 µg/mL (≈ 15.7 µM); in test [9], 8 µg/mL (≈ 15.7 µM); in test [10], > 16 µg/mL.

In the case of `COC1(O)C(=O)c2ccccc2OC1(OC)c1cn(-c2ccccc2)nc1-c1ccc(Br)cc1` (centres undefined), the MIC in [1] is > 64 µg/mL; in [2], > 64 µg/mL; in test [8] it was 64 µg/mL (≈ 123 µM); in [9], > 64 µg/mL; in [10], > 64 µg/mL. Besides, the zone of inhibition at 1000 µg/mL in test [3] is 10.3 mm. For the same compound, the “diameter of the inhibition zone (DIZ)” value in test [4], in [5], in test [6] and in test [7] was “inactive” each time.

Regarding `COc1ccc(-c2nn(-c3ccccc3)cc2C2(OC)Oc3ccccc3C(=O)C2(O)OC)cc1` (centres undefined), the MIC is > 64 µg/mL in test [1]; > 64 µg/mL in [2]; 16 µg/mL (≈ 33.9 µM) in test [8]; > 64 µg/mL in [9]; > 64 µg/mL in [10]. In addition, in test [3], the zone of inhibition at 1000 µg/mL turned out to be 18 mm. Moreover, the “diameter of the inhibition zone (DIZ)” value in test [4], in test [5], in [6] and in test [7] was “inactive” in each case.

As for `COC1(O)C(=O)c2ccccc2OC1(OC)c1cn(-c2ccccc2)nc1-c1ccc(F)cc1` (centres undefined), the MIC in [1] turned out to be 8 µg/mL (≈ 17.4 µM); in [2] it was 8 µg/mL (≈ 17.4 µM); in [8], 4 µg/mL (≈ 8.69 µM); in test [9], 64 µg/mL (≈ 139 µM); in test [10], 64 µg/mL (≈ 139 µM). Further, the zone of inhibition at 1000 µg/mL was 23 mm in test [3]; 12.1 mm in [4]; 10.1 mm in [5]; 18.2 mm in test [6]; 22.2 mm in [7].

Take `CC(=O)NC[C@H]1CN(c2ccc(N3CCOCC3)c(F)c2)C(=O)O1` [LINEZOLID]: the MIC in test [1] was 8 µg/mL (≈ 23.7 µM); in test [2], < 16 µg/mL; in test [9], < 16 µg/mL; in [10], 4 µg/mL (≈ 11.9 µM).

Turning to `COC1(O)C(=O)c2ccccc2OC1(OC)c1cn(-c2ccccc2)nc1-c1ccc(C)cc1` (centres undefined), the MIC in test [1] was > 64 µg/mL; in [2], > 64 µg/mL; in test [8] it was 32 µg/mL (≈ 70.1 µM); in test [9], 64 µg/mL (≈ 140 µM); in test [10] it was > 64 µg/mL. Further, the zone of inhibition at 1000 µg/mL worked out at 16.1 mm in test [3] and 12.6 mm in test [4]. In addition, the “diameter of the inhibition zone (DIZ)” value in test [5], in test [6] and in test [7] was “inactive” throughout.

`COC1(O)C(=O)c2ccccc2OC1(OC)c1cn(-c2ccccc2)nc1-c1ccccc1` (centres undefined): the MIC in test [1] is > 64 µg/mL; in test [2], > 64 µg/mL; in [8], 16 µg/mL (≈ 36.2 µM); in test [9], > 64 µg/mL; in test [10], > 64 µg/mL. For the same compound, the zone of inhibition at 1000 µg/mL in [3] amounted to 18.1 mm. The “diameter of the inhibition zone (DIZ)” value in test [4], in [5], in [6] and in [7] was “inactive” each time.

With `COC1(O)C(=O)c2ccccc2OC1(OC)c1cn(-c2ccccc2)nc1-c1ccc(Cl)cc1` (centres undefined), the MIC is > 64 µg/mL in [1]; 32 µg/mL (≈ 67.1 µM) in [2]; 8 µg/mL (≈ 16.8 µM) in [8]; 16 µg/mL (≈ 33.5 µM) in test [9]; > 64 µg/mL in [10]. Besides, the zone of inhibition at 1000 µg/mL in test [3] was found to be 20.4 mm; in [4] it was 16.7 mm; in test [7], 14.7 mm. Besides, the “diameter of the inhibition zone (DIZ)” value in test [5] and in test [6] was “inactive” each time.

One may read the MIC as the lowest concentration found to suppress growth.

For the origin of these results see ChEMBL document CHEMBL1137679, “Synthesis and antibacterial activity of some new 2,3-dimethoxy-3-hydroxy-2-(1-phenyl-3-aryl-4-pyrazolyl)chromanones” (2009).
